Results: PubChem BioAssay AID588768 (The Scripps Research Institute Molecular Screening Center, 2011)
Activity calls are given as the source filed them.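 How the source made its calls: active means cytotoxic, with CC50, the dose killing half the cells, at or below 5 µM in either medium; inactive means CC50 above 5 µM in every panel.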

Assay: HEK293T cell viability reduction – WST-1 absorbance, serum-free and serum media, powder, cytotoxicity control for pPAFAH inhibitor project, dose response (AID 588768)
How it was run: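 Test system: HEK 293T cells; Medium: DMEM with or without 10% FCS; Compound: 7-point 1:5 series up to 50 µM; Timing: 48 h exposure at 37 °C; Measured by: WST-1 colorimetric absorbance; Control set: no-compound cells high, no-cell wells low.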

| SMILES | CC50 (with 10% FCS) | CC50 (without serum) |
| --- | --- | --- |
| Cc1cc(N2CCN(C(=O)Oc3ccc(-c4ccccc4)cc3)CC2)c2ccccc2n1 | 12 µM (inactive) | 1.8 µM |
| Cc1cc(N2CCN(C(=O)Oc3ccc([N+](=O)[O-])cc3)CC2)c2ccccc2n1 | 13 µM (inactive) | 0.061 µM |
| Cc1cc(N2CCN(C(=O)Oc3ccc(-c4ccccc4)cn3)CC2)c2ccccc2n1 | 35 µM (inactive) | 6.7 µM (inactive) |
